Measured values published in ChEMBL document CHEMBL1649420, “Identifying chelators for metalloprotein inhibitors using a fragment-based approach” (J Med Chem, 2011).

Assays:
[1] = target: T1, Nitric oxide synthase, inducible (Mus musculus) (UniProt P29477); conditions: at 1 mM;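 also: recombinant enzyme, activity read out colorimetrically after 40 min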
T1 sequence (whole entry): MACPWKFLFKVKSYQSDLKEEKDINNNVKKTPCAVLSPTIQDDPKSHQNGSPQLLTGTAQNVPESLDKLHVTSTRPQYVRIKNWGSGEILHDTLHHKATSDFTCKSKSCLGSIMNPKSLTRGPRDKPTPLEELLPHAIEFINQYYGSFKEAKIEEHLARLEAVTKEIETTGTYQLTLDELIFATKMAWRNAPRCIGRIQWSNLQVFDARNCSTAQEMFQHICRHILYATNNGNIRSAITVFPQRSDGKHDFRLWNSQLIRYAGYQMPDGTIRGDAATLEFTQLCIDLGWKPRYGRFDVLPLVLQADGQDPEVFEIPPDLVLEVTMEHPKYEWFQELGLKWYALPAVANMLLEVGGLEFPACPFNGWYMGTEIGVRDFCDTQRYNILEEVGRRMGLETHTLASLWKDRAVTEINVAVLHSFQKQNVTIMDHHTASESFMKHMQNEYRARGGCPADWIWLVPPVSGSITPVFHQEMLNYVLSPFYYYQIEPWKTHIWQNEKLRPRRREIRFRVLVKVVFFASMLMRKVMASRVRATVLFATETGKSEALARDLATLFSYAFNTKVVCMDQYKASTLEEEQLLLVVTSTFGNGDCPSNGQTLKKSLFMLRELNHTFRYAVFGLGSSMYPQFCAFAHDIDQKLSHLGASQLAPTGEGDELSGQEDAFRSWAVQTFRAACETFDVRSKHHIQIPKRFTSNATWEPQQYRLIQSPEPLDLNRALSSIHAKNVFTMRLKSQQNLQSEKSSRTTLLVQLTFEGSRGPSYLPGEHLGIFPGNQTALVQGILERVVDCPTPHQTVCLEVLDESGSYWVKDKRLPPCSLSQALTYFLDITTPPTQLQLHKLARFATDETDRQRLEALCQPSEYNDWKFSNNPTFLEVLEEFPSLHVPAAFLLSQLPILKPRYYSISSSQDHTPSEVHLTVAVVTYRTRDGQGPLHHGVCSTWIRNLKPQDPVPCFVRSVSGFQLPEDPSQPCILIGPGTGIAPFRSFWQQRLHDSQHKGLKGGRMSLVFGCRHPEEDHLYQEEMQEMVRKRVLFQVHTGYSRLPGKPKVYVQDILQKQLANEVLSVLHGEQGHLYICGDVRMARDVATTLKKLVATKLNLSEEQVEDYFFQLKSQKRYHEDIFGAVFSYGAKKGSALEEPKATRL

[2] = target: T2, Lethal factor (Bacillus anthracis) (UniProt P15917); conditions: at 1 mM
T2 sequence (whole entry): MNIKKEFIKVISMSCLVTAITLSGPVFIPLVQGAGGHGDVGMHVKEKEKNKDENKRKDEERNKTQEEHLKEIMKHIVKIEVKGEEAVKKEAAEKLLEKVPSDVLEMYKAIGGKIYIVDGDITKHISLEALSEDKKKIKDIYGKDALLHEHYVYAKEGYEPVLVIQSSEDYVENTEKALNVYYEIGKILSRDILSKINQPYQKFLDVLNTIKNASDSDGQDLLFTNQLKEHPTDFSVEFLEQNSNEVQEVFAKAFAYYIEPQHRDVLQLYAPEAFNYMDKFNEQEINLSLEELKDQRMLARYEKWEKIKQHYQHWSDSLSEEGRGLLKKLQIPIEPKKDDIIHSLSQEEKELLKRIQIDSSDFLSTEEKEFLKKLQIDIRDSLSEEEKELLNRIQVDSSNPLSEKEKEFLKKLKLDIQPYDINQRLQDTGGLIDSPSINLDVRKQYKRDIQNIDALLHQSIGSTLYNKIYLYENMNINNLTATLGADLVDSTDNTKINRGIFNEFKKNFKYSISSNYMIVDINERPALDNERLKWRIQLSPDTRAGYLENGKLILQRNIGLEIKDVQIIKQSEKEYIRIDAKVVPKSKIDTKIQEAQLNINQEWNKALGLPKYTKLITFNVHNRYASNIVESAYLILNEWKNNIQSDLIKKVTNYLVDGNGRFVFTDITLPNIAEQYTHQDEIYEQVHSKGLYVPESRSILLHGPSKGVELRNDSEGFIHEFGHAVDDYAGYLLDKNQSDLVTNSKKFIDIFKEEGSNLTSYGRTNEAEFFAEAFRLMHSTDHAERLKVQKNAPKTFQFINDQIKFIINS

[3] = target: Stromelysin-1 (Homo sapiens) (UniProt P08254); conditions: at 1 mM;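 also: recombinant enzyme, inhibition read after a 30 min incubation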
[4] = target: T3, Interstitial collagenase (Homo sapiens) (UniProt P03956); conditions: at 1 mM;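 also: recombinant human enzyme, with inhibition measured after 30 min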
T3 sequence (whole entry): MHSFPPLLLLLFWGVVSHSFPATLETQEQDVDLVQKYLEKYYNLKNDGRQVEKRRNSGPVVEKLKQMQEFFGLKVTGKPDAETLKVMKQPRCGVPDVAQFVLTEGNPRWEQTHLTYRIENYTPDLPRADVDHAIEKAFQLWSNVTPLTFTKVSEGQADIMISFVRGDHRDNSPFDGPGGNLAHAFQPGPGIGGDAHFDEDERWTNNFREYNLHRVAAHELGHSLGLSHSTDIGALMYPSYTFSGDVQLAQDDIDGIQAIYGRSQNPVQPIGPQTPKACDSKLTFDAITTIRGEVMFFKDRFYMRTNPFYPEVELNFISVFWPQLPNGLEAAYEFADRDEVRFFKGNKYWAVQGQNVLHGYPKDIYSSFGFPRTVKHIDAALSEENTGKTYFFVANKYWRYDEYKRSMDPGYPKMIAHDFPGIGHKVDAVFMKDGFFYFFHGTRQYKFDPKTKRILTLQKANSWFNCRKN

[5] = target: T4, Polyunsaturated fatty acid 5-lipoxygenase (Homo sapiens) (UniProt P09917); assay: Inhibition of human recombinant 5-lipoxygenase at 1 mM after 10 mins by fluorescence assay
T4 sequence (whole entry): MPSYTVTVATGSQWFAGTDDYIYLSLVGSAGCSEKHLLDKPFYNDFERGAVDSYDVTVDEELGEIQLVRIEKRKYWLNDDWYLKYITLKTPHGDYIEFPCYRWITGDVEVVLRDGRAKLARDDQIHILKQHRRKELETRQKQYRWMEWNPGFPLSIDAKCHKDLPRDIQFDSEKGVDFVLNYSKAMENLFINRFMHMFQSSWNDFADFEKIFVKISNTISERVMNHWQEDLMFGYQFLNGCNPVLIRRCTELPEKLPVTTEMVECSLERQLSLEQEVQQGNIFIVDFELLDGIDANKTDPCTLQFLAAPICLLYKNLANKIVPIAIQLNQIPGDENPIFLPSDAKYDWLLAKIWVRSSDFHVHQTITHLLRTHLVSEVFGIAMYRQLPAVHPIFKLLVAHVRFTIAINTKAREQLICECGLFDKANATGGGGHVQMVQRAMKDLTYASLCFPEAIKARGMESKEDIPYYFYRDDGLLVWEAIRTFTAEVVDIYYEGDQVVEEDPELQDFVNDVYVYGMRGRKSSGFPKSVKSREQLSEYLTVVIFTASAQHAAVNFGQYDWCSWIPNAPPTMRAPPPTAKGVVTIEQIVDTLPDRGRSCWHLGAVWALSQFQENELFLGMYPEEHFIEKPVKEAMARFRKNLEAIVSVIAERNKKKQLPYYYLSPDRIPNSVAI

[6] = target: T5, 72 kDa type IV collagenase (Homo sapiens, UniProt P08253); conditions: at 1 mM
Target sequence in this assay (P08253 110-660 limits assumed): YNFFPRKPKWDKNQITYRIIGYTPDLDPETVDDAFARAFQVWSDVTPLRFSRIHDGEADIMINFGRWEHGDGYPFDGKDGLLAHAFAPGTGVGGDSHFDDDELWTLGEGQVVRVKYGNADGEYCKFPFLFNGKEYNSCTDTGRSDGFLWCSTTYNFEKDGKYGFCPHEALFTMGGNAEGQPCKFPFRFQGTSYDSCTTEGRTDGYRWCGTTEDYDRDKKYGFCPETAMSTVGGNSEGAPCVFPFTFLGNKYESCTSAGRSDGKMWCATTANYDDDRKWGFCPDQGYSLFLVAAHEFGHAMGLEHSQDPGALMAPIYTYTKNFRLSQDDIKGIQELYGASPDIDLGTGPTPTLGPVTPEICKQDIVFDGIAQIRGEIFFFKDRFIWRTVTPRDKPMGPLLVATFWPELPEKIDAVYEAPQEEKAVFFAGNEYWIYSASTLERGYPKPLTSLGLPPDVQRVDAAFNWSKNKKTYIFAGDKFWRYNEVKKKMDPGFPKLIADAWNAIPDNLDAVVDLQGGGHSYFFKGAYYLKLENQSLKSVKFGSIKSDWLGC

[7] = target: T6, Tyrosinase (Agaricus bisporus) (UniProt O42713); conditions: at 1 mM;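 also: inhibition measured at 10 min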
T6 sequence (whole entry): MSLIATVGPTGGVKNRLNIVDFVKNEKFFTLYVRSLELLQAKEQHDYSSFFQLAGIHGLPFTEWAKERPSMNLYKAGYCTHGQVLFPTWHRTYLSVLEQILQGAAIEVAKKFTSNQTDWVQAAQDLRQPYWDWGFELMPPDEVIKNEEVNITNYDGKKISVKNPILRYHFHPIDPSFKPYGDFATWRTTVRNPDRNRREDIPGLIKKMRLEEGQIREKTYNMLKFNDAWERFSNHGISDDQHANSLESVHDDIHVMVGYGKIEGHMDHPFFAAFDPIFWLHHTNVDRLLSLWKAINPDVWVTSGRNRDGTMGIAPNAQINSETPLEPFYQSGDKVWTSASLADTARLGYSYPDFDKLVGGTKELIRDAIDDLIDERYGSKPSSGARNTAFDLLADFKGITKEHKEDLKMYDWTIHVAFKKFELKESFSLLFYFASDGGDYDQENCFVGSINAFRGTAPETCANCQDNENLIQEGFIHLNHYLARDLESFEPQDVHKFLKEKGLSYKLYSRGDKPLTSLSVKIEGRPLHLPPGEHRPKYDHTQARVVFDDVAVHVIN

[8] = target: Neutrophil collagenase (Homo sapiens) (UniProt P22894); conditions: at 1 mM;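 also: recombinant human MMP8 enzyme, percent inhibition read after 30 min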
[9] = target: Matrix metalloproteinase-9 (Homo sapiens) (UniProt P14780); conditions: at 1 mM;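 also: recombinant human MMP9, activity read after 30 min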
[10] = target: T5, 72 kDa type IV collagenase; assay: Inhibition of human recombinant MMP2 after 30 mins
Procedure, shortened: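 Enzyme (1.16 U) preincubated 30 min at 37 °C with fragment in 50 mM HEPES, 10 mM CaCl2, 0.05% Brij-35, pH 7.5. Fluorogenic Mca peptide substrate (4 μM final) then added. Rate of fluorescence increase compared with no-inhibitor control (100%). Single-point 25 μM final for the 8-hydroxyquinoline sublibrary. IC50 fitted to dose-response curves from serial dilutions of DMSO stocks.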
Target sequence in this assay (P08253 whole entry): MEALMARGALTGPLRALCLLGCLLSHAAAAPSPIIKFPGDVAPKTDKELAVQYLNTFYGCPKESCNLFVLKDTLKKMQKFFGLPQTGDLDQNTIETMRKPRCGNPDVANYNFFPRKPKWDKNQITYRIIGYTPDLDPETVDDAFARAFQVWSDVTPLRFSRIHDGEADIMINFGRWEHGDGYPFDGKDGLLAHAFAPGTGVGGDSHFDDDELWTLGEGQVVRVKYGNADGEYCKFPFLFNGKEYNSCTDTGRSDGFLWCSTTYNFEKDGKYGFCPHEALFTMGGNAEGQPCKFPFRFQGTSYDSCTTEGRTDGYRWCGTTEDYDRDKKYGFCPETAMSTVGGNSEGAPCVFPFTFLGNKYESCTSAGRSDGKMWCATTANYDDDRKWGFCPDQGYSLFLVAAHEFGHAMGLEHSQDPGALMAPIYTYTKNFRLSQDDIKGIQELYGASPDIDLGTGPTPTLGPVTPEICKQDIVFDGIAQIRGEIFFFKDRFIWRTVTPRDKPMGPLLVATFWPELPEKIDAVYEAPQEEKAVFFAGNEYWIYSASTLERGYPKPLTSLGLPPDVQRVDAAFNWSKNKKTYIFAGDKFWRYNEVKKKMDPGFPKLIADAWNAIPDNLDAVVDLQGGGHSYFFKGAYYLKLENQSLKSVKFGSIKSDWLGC

Neutrophil collagenase (Homo sapiens), sequence (P22894 101-467 limits assumed): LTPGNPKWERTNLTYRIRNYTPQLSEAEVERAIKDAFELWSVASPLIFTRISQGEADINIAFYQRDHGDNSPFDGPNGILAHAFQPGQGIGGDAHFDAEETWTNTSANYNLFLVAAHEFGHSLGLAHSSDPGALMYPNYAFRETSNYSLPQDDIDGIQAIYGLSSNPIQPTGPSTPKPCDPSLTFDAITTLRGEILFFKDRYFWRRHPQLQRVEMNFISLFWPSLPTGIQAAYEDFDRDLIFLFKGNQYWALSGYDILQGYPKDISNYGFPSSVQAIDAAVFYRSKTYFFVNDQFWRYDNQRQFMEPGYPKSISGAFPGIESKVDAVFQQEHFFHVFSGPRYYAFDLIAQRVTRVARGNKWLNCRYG
Stromelysin-1 (Homo sapiens), sequence (P08254 100-477 limits assumed): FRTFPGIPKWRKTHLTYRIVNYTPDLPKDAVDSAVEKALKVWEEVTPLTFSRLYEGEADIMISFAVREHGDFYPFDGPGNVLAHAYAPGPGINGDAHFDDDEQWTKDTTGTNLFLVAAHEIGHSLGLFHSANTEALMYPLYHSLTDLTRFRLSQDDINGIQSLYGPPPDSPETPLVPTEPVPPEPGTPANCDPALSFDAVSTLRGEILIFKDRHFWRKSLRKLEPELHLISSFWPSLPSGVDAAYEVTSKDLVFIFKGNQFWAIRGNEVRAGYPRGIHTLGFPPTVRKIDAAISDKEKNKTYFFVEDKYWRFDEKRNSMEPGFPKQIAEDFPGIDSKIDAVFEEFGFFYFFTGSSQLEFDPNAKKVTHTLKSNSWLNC
Matrix metalloproteinase-9 (Homo sapiens), sequence (P14780 whole entry): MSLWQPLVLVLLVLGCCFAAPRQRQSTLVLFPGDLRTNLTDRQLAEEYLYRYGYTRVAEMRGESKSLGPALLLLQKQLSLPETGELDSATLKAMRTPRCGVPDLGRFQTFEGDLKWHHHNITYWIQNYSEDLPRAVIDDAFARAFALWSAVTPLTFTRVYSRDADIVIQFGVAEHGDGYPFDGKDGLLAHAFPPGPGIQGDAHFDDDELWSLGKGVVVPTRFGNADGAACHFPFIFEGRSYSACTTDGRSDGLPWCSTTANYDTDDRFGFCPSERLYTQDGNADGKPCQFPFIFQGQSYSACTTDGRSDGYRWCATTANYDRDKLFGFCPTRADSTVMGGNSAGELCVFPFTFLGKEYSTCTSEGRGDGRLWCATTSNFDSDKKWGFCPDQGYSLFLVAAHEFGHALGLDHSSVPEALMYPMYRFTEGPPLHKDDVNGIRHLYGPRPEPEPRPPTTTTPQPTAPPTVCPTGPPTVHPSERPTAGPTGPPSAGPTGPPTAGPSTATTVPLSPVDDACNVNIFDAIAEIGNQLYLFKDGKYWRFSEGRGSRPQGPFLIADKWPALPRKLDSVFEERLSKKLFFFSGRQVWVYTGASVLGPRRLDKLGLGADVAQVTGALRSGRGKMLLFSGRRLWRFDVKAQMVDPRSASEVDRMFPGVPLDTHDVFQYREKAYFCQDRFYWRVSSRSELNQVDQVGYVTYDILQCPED

Structure (SMILES): O=C(O)c1ccc[nH]1
- inhibition [1]: 7%
- inhibition [2]: 11%
- inhibition [3]: -8%
- inhibition [4]: 8%
- inhibition [5]: 48%
- inhibition [6]: 1%
- inhibition [7]: 69%

Structure (SMILES): Cc1cccc(C(=O)O)n1
- inhibition [1]: 8%
- inhibition [2]: 47%
- inhibition [3]: 48%
- inhibition [4]: -9%
- inhibition [5]: 21%
- inhibition [8]: 3%
- inhibition [9]: -6%
- inhibition [7]: 25%

Structure (SMILES): O=C(O)c1cccnc1C(=O)O
- inhibition [1]: 5%
- inhibition [2]: 49%
- inhibition [4]: 4%
- inhibition [5]: 30%
- inhibition [8]: 14%
- inhibition [9]: -8%
- inhibition [7]: 98%

Structure (SMILES): Oc1cccnc1O
- inhibition [1]: 0%
- inhibition [3]: -7%
- inhibition [4]: 8%
- inhibition [5]: 90%
- inhibition [8]: 7%
- inhibition [9]: 21%
- inhibition [7]: -9%

Structure (SMILES): Cc1nc(O)cc(O)n1
- inhibition [1]: 1%
- inhibition [3]: 22%
- inhibition [4]: 14%
- inhibition [5]: 62%
- inhibition [8]: 14%
- inhibition [9]: 4%
- inhibition [6]: 2%
- inhibition [7]: 12%

Structure (SMILES): O=C(O)c1c(O)cccc1O
- inhibition [1]: 17%
- inhibition [2]: 15%
- inhibition [3]: -4%
- inhibition [4]: 0%
- inhibition [5]: 38%
- inhibition [8]: -5%
- inhibition [6]: -6%
- inhibition [7]: 95%

Structure (SMILES): O=C(O)c1nc(Cl)ccc1Cl
- inhibition [1]: 20%
- inhibition [3]: 0%
- inhibition [4]: 12%
- inhibition [5]: 27%
- inhibition [8]: 18%
- inhibition [9]: 18%
- inhibition [6]: 0%
- inhibition [7]: 96%

Structure (SMILES): O=C(O)c1cccc(O)n1
- inhibition [1]: 6%
- inhibition [2]: 81%
- inhibition [3]: 0%
- inhibition [4]: 16%
- inhibition [5]: 38%
- inhibition [8]: 20%
- inhibition [9]: 16%
- inhibition [7]: 95%

Structure (SMILES): Cc1ccc(C(=O)O)c(O)c1
- inhibition [1]: 15%
- inhibition [2]: 11%
- inhibition [3]: -1%
- inhibition [4]: 8%
- inhibition [5]: 17%
- inhibition [8]: 16%
- inhibition [9]: 10%
- inhibition [7]: 97%

Structure (SMILES): CC(=O)C(Cl)C(C)=O
- inhibition [1]: 80%
- inhibition [2]: 9%
- inhibition [3]: -6%
- inhibition [4]: 11%
- inhibition [5]: 52%
- inhibition [8]: -7%
- inhibition [6]: -9%
- inhibition [7]: 86%

Structure (SMILES): O=c1[nH]ccc(=S)[nH]1
- IC50 [10]: 0.121 mM

Structure (SMILES): CC(=O)CC(C)=O
- inhibition [1]: -6%
- inhibition [2]: 5%
- inhibition [3]: -4%
- inhibition [4]: 10%
- inhibition [5]: 42%
- inhibition [8]: -6%
- inhibition [6]: -5%
- inhibition [7]: 77%

Structure (SMILES): CCC(C(C)=O)C(C)=O
- inhibition [1]: -1%
- inhibition [2]: 4%
- inhibition [3]: 6%
- inhibition [4]: 7%
- inhibition [5]: 62%
- inhibition [8]: 3%
- inhibition [9]: 1%
- inhibition [7]: 85%

Structure (SMILES): CC(=O)NO [ACETOHYDROXAMIC ACID]
- inhibition [1]: 4%
- inhibition [2]: 25%
- inhibition [3]: 5%
- inhibition [4]: 10%
- inhibition [8]: 5%
- IC50 [10]: 15 mM
- inhibition [6]: 4%
- inhibition [7]: -2%

Structure (SMILES): O=C(O)c1cccc2cccnc12
- inhibition [1]: 11%
- inhibition [3]: 77%
- inhibition [4]: 36%
- inhibition [5]: 23%
- inhibition [8]: 38%
- inhibition [9]: 31%
- inhibition [6]: 25%
- inhibition [7]: -2%

Structure (SMILES): Oc1ccccc1O
- inhibition [1]: 28%
- inhibition [2]: 47%
- inhibition [3]: 1%
- inhibition [4]: 25%
- inhibition [5]: 89%
- inhibition [8]: 31%
- inhibition [9]: 10%
- inhibition [6]: 10%
